Experimental data published in ChEMBL document CHEMBL4138058, “Design and synthesis of novel selective estrogen receptor degradation inducers based on the diphenylheptane skeleton” (Medchemcomm, 2017).

Experiments:
Type in all cases: cell-based
[1] = biological target: T1, Estrogen receptor (Homo sapiens) (UniProt P03372); experiment: Downregulation of ERalpha expression in human MCF7 cells at 3 uM after 6 hrs by Western blot method relative to lamin B
T1 sequence (whole entry): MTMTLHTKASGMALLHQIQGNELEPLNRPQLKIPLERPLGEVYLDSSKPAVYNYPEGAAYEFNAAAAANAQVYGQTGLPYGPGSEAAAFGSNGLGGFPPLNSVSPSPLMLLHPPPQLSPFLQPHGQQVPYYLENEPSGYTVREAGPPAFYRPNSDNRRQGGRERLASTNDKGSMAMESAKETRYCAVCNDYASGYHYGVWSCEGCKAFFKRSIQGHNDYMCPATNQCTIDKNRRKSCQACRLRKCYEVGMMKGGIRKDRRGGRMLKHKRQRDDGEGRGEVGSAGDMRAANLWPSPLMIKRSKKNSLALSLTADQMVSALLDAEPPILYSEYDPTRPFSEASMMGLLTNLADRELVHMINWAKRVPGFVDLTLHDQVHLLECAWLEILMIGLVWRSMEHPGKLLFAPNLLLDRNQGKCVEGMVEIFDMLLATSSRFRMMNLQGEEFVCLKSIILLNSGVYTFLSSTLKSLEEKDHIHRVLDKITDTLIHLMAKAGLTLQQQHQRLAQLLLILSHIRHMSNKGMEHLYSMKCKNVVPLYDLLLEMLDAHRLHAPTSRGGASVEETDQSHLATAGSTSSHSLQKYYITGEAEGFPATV
Summary of the method: (§1)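 MCF-7 cells kept in DMEM with 10% FBS, kanamycin and 10 μg/mL insulin, then exposed to compounds for 6 h. Lysates made in SDS buffer (0.1 M Tris-HCl pH 8.0, 10% glycerol, 1% SDS), boiled, BCA-normalized and run on SDS-PAGE. Blots probed with anti-ERα, AR, AhR or VDR and β-actin or lamin B. Chemiluminescence quantified as target/loading-protein ratio; means ± S.E., n=3.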

[2] = biological target: T2, Aryl hydrocarbon receptor (Homo sapiens, UniProt P35869); experiment: Downregulation of AhR expression in human MCF7 cells at 10 uM after 6 hrs in presence of proteasome inhibitor MG132 by Western blot method relative to lamin B; conditions: mcf7, 6 h; summary of the method: as §1
T2 sequence (P35869 whole entry): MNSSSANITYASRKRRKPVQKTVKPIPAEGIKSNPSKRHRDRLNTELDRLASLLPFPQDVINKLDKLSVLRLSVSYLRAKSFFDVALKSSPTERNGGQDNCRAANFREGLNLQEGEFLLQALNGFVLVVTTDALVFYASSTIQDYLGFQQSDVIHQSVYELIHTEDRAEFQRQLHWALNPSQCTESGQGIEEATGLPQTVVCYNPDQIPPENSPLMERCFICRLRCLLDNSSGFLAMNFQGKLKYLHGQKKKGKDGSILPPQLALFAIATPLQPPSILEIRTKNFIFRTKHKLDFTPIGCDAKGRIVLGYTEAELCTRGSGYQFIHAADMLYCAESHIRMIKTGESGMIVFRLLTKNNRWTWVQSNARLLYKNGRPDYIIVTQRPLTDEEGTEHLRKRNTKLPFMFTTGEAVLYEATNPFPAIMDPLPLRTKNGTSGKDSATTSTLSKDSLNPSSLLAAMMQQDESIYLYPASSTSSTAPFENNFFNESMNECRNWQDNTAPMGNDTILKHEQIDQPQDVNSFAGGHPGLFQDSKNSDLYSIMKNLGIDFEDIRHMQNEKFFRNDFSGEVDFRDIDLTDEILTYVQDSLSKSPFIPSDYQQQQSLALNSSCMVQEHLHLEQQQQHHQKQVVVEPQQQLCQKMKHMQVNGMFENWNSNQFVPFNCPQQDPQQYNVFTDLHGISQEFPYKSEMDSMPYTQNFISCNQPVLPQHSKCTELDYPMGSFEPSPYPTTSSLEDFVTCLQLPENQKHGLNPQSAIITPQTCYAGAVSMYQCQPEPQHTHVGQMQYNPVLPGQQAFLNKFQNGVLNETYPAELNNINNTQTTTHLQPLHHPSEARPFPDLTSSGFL

[3] = biological target: T2, Aryl hydrocarbon receptor; experiment: Downregulation of AhR expression in human MCF7 cells at 10 uM after 6 hrs by Western blot method relative to lamin B; conditions: mcf7, 6 h; summary of the method: as §1
[4] = biological target: T1, Estrogen receptor (Homo sapiens); experiment: Downregulation of ERalpha expression in human MCF7 cells at 10 uM after 6 hrs by Western blot method relative to lamin B; summary of the method: as §1
[5] = biological target: T3, Androgen receptor (Homo sapiens) (UniProt P10275); experiment: Downregulation of androgen receptor expression in human MCF7 cells at 1 uM after 6 hrs by Western blot method relative to lamin B; summary of the method: as §1
T3 sequence (whole entry): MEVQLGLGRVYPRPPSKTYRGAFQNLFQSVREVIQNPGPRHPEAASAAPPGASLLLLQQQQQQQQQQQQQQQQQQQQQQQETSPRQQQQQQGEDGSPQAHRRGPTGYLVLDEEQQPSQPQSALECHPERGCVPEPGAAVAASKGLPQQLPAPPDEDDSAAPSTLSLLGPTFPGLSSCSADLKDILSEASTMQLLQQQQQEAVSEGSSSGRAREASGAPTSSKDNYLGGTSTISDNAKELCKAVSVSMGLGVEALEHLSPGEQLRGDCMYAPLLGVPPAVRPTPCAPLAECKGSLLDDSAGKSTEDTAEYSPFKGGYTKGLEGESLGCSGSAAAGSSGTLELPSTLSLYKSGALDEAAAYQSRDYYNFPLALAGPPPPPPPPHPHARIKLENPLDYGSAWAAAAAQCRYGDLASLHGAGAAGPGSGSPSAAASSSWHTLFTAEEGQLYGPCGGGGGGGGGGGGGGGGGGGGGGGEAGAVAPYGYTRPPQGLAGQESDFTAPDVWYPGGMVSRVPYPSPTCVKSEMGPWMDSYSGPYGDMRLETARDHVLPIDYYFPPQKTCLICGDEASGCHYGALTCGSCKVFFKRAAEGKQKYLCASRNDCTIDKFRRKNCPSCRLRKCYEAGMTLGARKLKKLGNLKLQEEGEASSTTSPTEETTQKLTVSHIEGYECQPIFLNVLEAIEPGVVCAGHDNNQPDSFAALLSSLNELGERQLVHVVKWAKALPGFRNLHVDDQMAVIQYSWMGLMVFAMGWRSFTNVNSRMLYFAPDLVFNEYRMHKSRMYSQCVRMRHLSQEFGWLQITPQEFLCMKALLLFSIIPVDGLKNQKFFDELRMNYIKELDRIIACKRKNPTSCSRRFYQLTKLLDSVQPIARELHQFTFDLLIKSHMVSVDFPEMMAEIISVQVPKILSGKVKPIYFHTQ

- Activity [1]: 47 to 59%
- Activity [2]: 107%
- Activity [3]: 81%
- Activity [4]: 32 to 44%
- Activity [5]: 94%
Compound: CCCCCCCCCCNCCOc1ccc(C(CCC)(CCC)c2ccc(O)c(C)c2)cc1C
